In experiment [1] the target is T1, Adenosine receptor A2b (Homo sapiens, UniProt P29275).
T1 sequence (P29275 whole entry): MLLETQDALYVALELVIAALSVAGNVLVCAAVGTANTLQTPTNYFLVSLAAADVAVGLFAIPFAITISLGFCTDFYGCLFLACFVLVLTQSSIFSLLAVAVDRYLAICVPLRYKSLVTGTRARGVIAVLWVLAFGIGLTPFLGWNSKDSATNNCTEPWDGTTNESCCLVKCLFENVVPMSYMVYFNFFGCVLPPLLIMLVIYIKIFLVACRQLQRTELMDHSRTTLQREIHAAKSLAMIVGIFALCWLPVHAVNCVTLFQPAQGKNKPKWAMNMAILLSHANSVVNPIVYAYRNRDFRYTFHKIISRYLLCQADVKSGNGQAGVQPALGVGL
In words: Displacement of [3H]-DPCPX from human Adenosine A2B receptor expressed in HEK293 cells; range 118-173. The class given is cell-based. Summed up: (§1)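 HEK-293 membranes expressing the human receptor were incubated 60 min at 25 °C. Six to eight test concentrations were used. Nonspecific binding was set with NECA. n = 3-6.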
On the technique in general: Displacement assays read how much labelled ligand stays bound in the presence of the test substance.

The target in experiment [2] is T2, Adenosine receptor A3 (Homo sapiens, UniProt P0DMS8).
T2 sequence (P0DMS8 whole entry): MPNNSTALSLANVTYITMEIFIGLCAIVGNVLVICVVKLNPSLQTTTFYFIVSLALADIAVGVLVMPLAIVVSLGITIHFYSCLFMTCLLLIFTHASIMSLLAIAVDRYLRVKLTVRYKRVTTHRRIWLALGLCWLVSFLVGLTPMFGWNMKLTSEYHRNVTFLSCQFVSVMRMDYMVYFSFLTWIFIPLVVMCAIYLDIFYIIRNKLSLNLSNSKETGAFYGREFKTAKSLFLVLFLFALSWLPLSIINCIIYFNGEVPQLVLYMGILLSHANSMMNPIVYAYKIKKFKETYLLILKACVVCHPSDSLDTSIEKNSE
In words: Displacement of [3H]MRE3008-F20 from human Adenosine A3 receptor expressed in HEK cells; range 0.65-1.58. It is filed as cell-based, HEK293.

The target in experiment [3] is T3, Adenosine receptor A2a (Homo sapiens, UniProt P29274). The experiment in a line: Displacement of [3H]SCH-58261 from human Adenosine A2A receptor expressed in HEK293 cells; range 255-366. It is filed as cell-based.
T3 sequence (P29274 whole entry): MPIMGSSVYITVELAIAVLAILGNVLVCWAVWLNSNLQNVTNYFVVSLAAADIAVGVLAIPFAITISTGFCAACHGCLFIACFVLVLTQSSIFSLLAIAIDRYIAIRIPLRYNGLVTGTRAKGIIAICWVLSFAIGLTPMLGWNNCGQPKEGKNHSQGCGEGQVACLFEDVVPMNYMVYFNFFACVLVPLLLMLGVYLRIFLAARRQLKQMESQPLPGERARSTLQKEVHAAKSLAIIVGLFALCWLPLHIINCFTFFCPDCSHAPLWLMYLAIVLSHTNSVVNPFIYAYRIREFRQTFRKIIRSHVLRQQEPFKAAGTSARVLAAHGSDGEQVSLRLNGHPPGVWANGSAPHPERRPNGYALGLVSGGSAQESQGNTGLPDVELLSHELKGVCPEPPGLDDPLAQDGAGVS
For experiment [4], the target named is Adenosine receptors; A1 & A3 (Homo sapiens) (UniProt P30542+P0DMS8). The experiment in a line: Selectivity ratio (hA1/hA3). The class given is protein assay.
The target of experiment [5] is Adenosine receptors; A2b & A3 (Homo sapiens) (UniProt P29275+P0DMS8). The experiment in a line: Selectivity ratio (h2B/hA3). It is filed as protein assay.
The target of experiment [6] is T1, Adenosine receptor A2b. In words: Displacement of [3H]DPCPX binding at human Adenosine A2B receptor expressed in HEK293 cells. It is filed as cell-based. The gist of the method:
(§2)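 Membranes from HEK-293 cells with human recombinant A2B receptor. Incubation 60 min at 25 °C in 50 mM Tris HCl, 10 mM MgCl2, 1 mM EDTA, 0.1 mM benzamidine, pH 7.4, with 2 IU/mL adenosine deaminase and 40 nM [3H]DPCPX. At least six to eight test concentrations. Nonspecific binding defined with NECA. n = 3-6.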

The target in experiment [7] is T3, Adenosine receptor A2a. In words: Displacement of [3H]SCH-58261 from human Adenosine A2A receptor expressed in HEK293 cells; range 300-414. The class given is cell-based.
Experiment [8] concerns the target T2, Adenosine receptor A3. The experiment in a line: Displacement of specific [3H]MRE3008-F20 binding at human Adenosine A3 receptor expressed in HEK cells; value ranges from 39-55. It is filed as cell-based, HEK293.
The target of experiment [9] is T4, Adenosine receptor A1 (Homo sapiens, UniProt P30542).
T4 sequence (P30542 whole entry): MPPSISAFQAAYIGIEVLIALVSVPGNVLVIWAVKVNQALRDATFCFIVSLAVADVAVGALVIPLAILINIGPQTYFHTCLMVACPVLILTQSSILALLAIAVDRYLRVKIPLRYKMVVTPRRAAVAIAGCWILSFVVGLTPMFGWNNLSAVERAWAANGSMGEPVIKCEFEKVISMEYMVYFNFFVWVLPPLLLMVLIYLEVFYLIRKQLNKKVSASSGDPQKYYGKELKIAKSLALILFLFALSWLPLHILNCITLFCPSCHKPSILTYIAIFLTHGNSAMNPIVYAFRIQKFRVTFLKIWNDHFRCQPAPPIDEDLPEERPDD
In words: Displacement of [3H]DPCPX from human Adenosine A1 receptor expressed in CHO cells. The class given is cell-based. Summed up:
(§3)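 Human recombinant A1 receptor in CHO cell membranes, resuspended in 50 mM Tris HCl pH 7.4. Displacement run 120 min at 25 °C with 1 nM [3H]DPCPX, 50 µg protein per assay, and at least six to eight test concentrations. Nonspecific binding defined with CHA. Bound and free separated on glass-fiber filters; filter radioactivity counted. n = 3-6.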

Experiment [10] addresses T1, Adenosine receptor A2b. The experiment in a line: Displacement of [3H]DPCPX from human Adenosine A2B receptor expressed in HEK293 cells; range 68-105. It is filed as cell-based. The gist of the method:
as §2

Experiment [11] addresses T3, Adenosine receptor A2a. In words: Displacement of [3H]SCH-58261 from human Adenosine A2A receptor expressed in HEK293 cells; range 134-190. The class given is cell-based.
For experiment [12], the target named is T4, Adenosine receptor A1. The experiment in a line: Displacement of [3H]DPCPX from human Adenosine A1 receptor expressed in CHO cells; range 330-486. It is filed as cell-based.
In experiment [13] the target is T2, Adenosine receptor A3. In words: biochemical.
Experiment [14] concerns the target T3, Adenosine receptor A2a. In words: Displacement of [3H]SCH-58261 from human Adenosine A2A receptor expressed in HEK293 cells; range 25-40. It is filed as cell-based.
The target of experiment [15] is T1, Adenosine receptor A2b. In words: Displacement of [3H]DPCPX from human Adenosine A2B receptor expressed in HEK293 cells; range 105-170. The class given is cell-based. The gist of the method: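 Competition binding on membranes of HEK-293 cells carrying recombinant human A2B receptor. Incubation 60 min at 25 °C in 50 mM Tris HCl pH 7.4 with 10 mM MgCl2, 1 mM EDTA, 0.1 mM benzamidine and 2 IU/mL adenosine deaminase. Radioligand 40 nM [3H]DPCPX, at least six to eight test concentrations. NECA defined nonspecific binding. Bound ligand separated on glass-fibre filters and counted; n = 3-6.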

In experiment [16] the target is T2, Adenosine receptor A3. The experiment in a line: Displacement of [3H]MRE3008-F20 from human Adenosine A3 receptor expressed in HEK cells; range 0.61-0.84. The class given is cell-based, HEK293.
In experiment [17] the target is T4, Adenosine receptor A1. In words: Displacement of [3H]DPCPX from human Adenosine A1 receptor expressed in CHO cells; range 264-463. It is filed as cell-based. The gist of the method:
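Competition binding on membranes of CHO cells stably expressing human A1 receptor, resuspended in 50 mM Tris HCl pH 7.4. Incubation 120 min at 25 °C with 1 nM [3H]DPCPX, 50 µg protein per assay and at least six to eight test concentrations. CHA defined nonspecific binding. Bound ligand separated on glass-fibre filters and counted; n = 3-6.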

Experiment [18] addresses T2, Adenosine receptor A3. The experiment in a line: Inhibition of IB-MECA agonist-mediated cAMP production in CHO cell membranes expressing human Adenosine A3 receptor; range 2.7-7.8. It is filed as functional, cell-based.
The target in experiment [19] is T2, Adenosine receptor A3. The experiment in a line: biochemical. The source holds these as a separate data set.
The target of experiment [20] is T1, Adenosine receptor A2b. The experiment in a line: Displacement of [3H]DPCPX from human Adenosine A2B receptor expressed in HEK293 cells; range 244-373. The class given is cell-based. The gist of the method: as §1
Experiment [21] deals with T3, Adenosine receptor A2a. The experiment in a line: Displacement of [3H]SCH-58261 from human Adenosine A2A receptor expressed in HEK293 cells; range 93-130. The class given is cell-based.
Experiment [22] concerns the target T4, Adenosine receptor A1. The experiment in a line: Displacement of [3H]DPCPX from human Adenosine A1 receptor expressed in CHO cells; range 601-888. It is filed as cell-based. The gist of the method: as §3
Experiment [23] has as its target T1, Adenosine receptor A2b. In words: Displacement of [3H]DPCPX from human Adenosine A2B receptor expressed in HEK293 cells; range 43-58. It is filed as cell-based. The gist of the method:
as §1

In experiment [24] the target is T2, Adenosine receptor A3. The experiment in a line: Displacement of [3H]MRE3008-F20 from human Adenosine A3 receptor expressed in HEK cells; range 0.12-0.37. It is filed as cell-based, HEK293.
Experiment [25] has as its target T4, Adenosine receptor A1. The experiment in a line: Displacement of [3H]DPCPX from human Adenosine A1 receptor expressed in CHO cells; range 358-468. It is filed as cell-based.
In experiment [26] the target is T3, Adenosine receptor A2a. The experiment in a line: Displacement of [3H]SCH-58261 from human Adenosine A2A receptor expressed in HEK293 cells; range 102-215. The class given is cell-based.

Usually Ki stands for a dissociation constant, usually derived from enzyme kinetics or from competition with a known ligand. The low end stands for higher affinity, the high end for lower affinity. In the case of `CCCn1cc2c(nc(NC(=O)Cc3ccccc3)n3nc(-c4ccco4)nc23)n1`, the values for the Ki in experiment [1], in experiment [2] and in experiment [3] were 143 nM, 1.01 nM and 306 nM, respectively. The values for the Ratio in experiment [4] and in experiment [5] were 348 and 142, respectively.
As to `CCCCn1cc2c(nc(NC(=O)Nc3ccc(S(=O)(=O)O)cc3)n3nc(-c4ccco4)nc23)n1`, the Ki in [6] is above 10000 nM; in [7], 352 nM; in [8] it was 47 nM; in experiment [9], above 10000 nM. The Ratio in experiment [4] and in experiment [5] was above 213 throughout.
As to `CCn1cc2c(nc(NC(=O)Nc3ccc(Cl)cc3)n3nc(-c4ccco4)nc23)n1`, the Ki worked out at 85 nM in experiment [10], 160 nM in experiment [11], 400 nM in experiment [12] and 0.2 nM in experiment [13]. Besides, the Ratio in experiment [4] was found to be 2000; in experiment [5], 425.
With `CCCCn1cc2c(nc(NC(=O)Nc3ccc(C(F)(F)F)cc3)n3nc(-c4ccco4)nc23)n1`, the Ki in experiment [14] turned out to be 31 nM; in [15], 130 nM; in [16] it was 0.72 nM; in experiment [17], 350 nM. The results for the Ratio in experiment [4] and in [5] were 486 and 181, respectively.
For orientation: IC50 means the concentration needed to halve the response being measured. For `Cc1ccc(NC(=O)Nc2nc3nn(C)cc3c3nc(-c4ccco4)nn23)cc1`, the IC50 in [18] came out at 4.6 nM. For the same compound, the Ki in experiment [19] came to 0.31 nM; in experiment [20], 302 nM; in experiment [21], 110 nM; in [22] it was 731 nM. Also, the values for the Ratio in [4] and in experiment [5] were 2360 and 974, respectively.
Turning to `CCCCn1cc2c(nc(NC(=O)Nc3ccccc3)n3nc(-c4ccco4)nc23)n1`, the inhibitory constant (Ki) in [23] is 50 nM; in [24], 0.21 nM; in experiment [25] it was 409 nM; in experiment [26] it was 148 nM. For the same compound, the Ratio in [4] came to 1950; in experiment [5], 238.

The values above are taken from ChEMBL document CHEMBL1136016, “Synthesis, biological activity, and molecular modeling investigation of new pyrazolo[4,3-e]-1,2,4-triazolo[1,5-c]pyrimidine derivatives as human A(3) adenosine receptor antagonists” (J Med Chem, 2002).
